Values after ≈ are worked out from the molar mass of the structure shown.
Columns and labels:
Assay type in all cases: functional, organism-based
[1] = tested on: Trypanosoma brucei brucei; experiment: Antitrypanosomal activity against Trypanosoma brucei brucei Lab110 EATRO after 48 hrs
How it was run: (§1)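 Bloodstream-form trypanosomes were cultured in modified IMDM with 20% horse serum at 37 °C, in 24-well plates inoculated with 10^5 trypanosomes per well. Half the well volume was changed daily. Compounds were dissolved in DMSO, with a final DMSO concentration of at most 0.3%, and tested in duplicate at final concentrations of 0.1–100 µg/mL. Parasites were Coulter-counted at 48 h, and IC50 values were taken from semi-log plots. Each assay was run at least twice.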

[2] = tested on: Trypanosoma brucei rhodesiense; experiment: Antitrypanosomal activity against Trypanosoma brucei rhodesiense KETRI 243 isolate after 48 hrs; how it was run: as §1
[3] = tested on: Trypanosoma brucei rhodesiense; experiment: Antitrypanosomal activity against Trypanosoma brucei rhodesiense KETRI 243 As 10-3 isolate after 48 hrs; how it was run: as §1

| SMILES | IC50 [1] | IC50 [2] | IC50 [3] |
| --- | --- | --- | --- |
| O=C(/C=C(O)/C=C/c1ccc(O)cc1)CCc1ccc(O)cc1 | 2.6 µg/mL (≈ 8.38 µM) | 2.8 µg/mL (≈ 9.02 µM) | 1.3 µg/mL (≈ 4.19 µM) |
| COc1cc(CCC(=O)/C=C(O)/C=C/c2ccc(O)cc2)ccc1O [LETESTUIANIN A] | > 100 µg/mL | – | – |
| Nc1nc(N)nc(Nc2ccc([As]3SCC(CO)S3)cc2)n1 (stereo unspecified) [MELARSOPROL] | 0.002 µg/mL | 0.0005 µg/mL | 0.005 µg/mL |

Next, values leading:

| IC50 [1] | IC50 [2] | IC50 [3] | SMILES |
| --- | --- | --- | --- |
| 67 µg/mL (≈ 181 µM) | > 100 µg/mL | > 100 µg/mL | COc1cc(/C=C/C(O)=C/C(=O)CCc2ccc(O)c(OC)c2)ccc1O [LETESTUIANIN B] |
| 1.4 µg/mL (≈ 4.48 µM) | 2.3 µg/mL (≈ 7.36 µM) | 2.6 µg/mL (≈ 8.32 µM) | O=C(CCc1ccc(O)cc1)CC(=O)CCc1ccc(O)cc1 [LETESTUIANIN C] |
| 0.0006 µg/mL (≈ 0.00176 µM) | 0.0005 µg/mL (≈ 0.00147 µM) | 0.004 µg/mL (≈ 0.0117 µM) | N=C(N)c1ccc(OCCCCCOc2ccc(C(=N)N)cc2)cc1 [PENTAMIDINE] |

From ChEMBL document CHEMBL1150674, “Trypanocidal diarylheptanoids from Aframomum letestuianum” (J Nat Prod, 2003)
